High-throughput results: PubChem BioAssay, several laboratories
In the library only some 5% were active in any assay of this set; here they are far more common.
Beta cell apopt – blocks beta cell apoptosis; actives 0.8% (n = 300,000); AID 435005; protection from apoptosis, % (concentration not given with the values); INS-1E cytokine-induced death, ATP luminescence, 48 h; percent of positive-control rescue, neutral wells zero;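 active = Every replicate reaches about 75%, or at least half do and their mean reaches it too, limit read from the data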;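 note: 0% = cytokine-treated negative control wells and 100% = positive control rescue; higher means more ATP so stronger rescue from cytokine killing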
CSC inhib – blocks cancer stem cells. AID 2717. inhibition, % at 7.5 µM. actives 1.1% (n = 300,000). cancer stem cell-like cells viability, luminescence; in the data active = inhibition above about 75%; tested in HMLE shEcad cells
Mdm2-MdmX inh – human Mdm2/MdmX binding inhibition; O15151+Q00987; SaOS-2 split-luciferase Mdm2/MdmX complementation, luminescence; inhibition, % at 8 µM; actives 3% (n = 330,000); AID 485346;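 active = inhibition of at least 50% at 8 µM in the primary screen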
Target sequence (O15151 whole entry, looked up): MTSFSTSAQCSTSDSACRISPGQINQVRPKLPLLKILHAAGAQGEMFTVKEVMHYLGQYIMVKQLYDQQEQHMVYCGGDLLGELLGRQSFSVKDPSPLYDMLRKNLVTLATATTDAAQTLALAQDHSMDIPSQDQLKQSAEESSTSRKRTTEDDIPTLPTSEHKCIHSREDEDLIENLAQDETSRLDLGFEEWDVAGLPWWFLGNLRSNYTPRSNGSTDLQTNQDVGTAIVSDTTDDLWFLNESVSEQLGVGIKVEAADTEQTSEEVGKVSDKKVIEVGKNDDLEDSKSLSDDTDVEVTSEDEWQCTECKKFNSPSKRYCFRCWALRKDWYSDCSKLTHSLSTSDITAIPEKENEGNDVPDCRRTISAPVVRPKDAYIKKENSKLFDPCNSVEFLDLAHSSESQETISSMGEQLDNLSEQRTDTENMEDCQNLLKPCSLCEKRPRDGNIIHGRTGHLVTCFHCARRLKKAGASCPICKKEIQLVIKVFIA
Target sequence (Q00987 whole entry, looked up): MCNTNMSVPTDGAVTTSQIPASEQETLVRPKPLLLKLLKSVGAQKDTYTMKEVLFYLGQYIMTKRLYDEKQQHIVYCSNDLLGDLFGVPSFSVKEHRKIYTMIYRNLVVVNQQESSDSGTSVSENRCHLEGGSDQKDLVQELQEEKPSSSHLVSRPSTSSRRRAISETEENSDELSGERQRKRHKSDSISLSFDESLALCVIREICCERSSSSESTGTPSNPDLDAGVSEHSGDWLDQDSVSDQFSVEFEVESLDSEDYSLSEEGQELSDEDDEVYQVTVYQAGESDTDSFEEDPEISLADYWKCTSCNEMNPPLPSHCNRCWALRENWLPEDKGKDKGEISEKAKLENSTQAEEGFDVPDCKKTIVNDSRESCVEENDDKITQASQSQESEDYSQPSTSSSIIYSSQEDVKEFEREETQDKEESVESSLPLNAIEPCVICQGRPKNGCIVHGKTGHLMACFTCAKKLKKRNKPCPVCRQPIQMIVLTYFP
UPR CHOP act – apoptotic UPR (CHOP) activation; CHO-CHOP luciferase reporter, luminescence; percent of tunicamycin response over DMSO baseline; activation, % at 10 µM; actives 0.34% (n = 330,000);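 active = at 10 µM dose, activation of 40% or more, normalized to positive control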;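 note: 100% = tunicamycin at 10 µg/mL and 0% = DMSO alone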
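measured by = luciferase luminescence | assay system = CHO-CHOP cells, stable luciferase reporter of PERK-eIF2a-CHOP signalling | amount = 500 reporter cells seeded per well | timing = 6 h compound exposure at 37 °C after overnight seeding | controls = positive tunicamycin 10 µg/mL, negative DMSO alone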
XBP1 UPR activ – adaptive UPR (XBP1) activation; actives 0.33% (n = 330,000); AID 463104; CHO-XBP1 luciferase reporter, IRE1-XBP1 UPR activation, luminescence; percent of tunicamycin response, DMSO as zero; activation, % at 20 µM;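 active = versus positive control, 20 µM dose yields 30% or more activation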;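 note: 100% = tunicamycin at 10 µg/mL and 0% = DMSO only wells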
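Material: CHO cell line with stable XBP1 luciferase reporter; schedule: 16-18 h cell attachment at 37 °C, then 6 h compound exposure; signal: glow luminescence from Steady-Glo reagent; medium: serum-containing F12 medium, 10% FBS; benchmarks: tunicamycin 10 µg/mL and vehicle-only wells; read-out: percent activation relative to tunicamycin reference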
T cruzi repl – blocks replication of Trypanosoma cruzi; T. cruzi beta-gal in NIH3T3, luminescence, 90 h; inhibition, % (concentration not given with the values); actives 1.4% (n = 300,000); AID 1885;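 active = mean inhibition across valid replicates above about 55%, limit read from the data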;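 note: signal also drops with host cell toxicity which is not excluded here; 0% = plate median of DMSO wells and 100% = zero luminescence signal; higher percent means less beta-gal luminescence so fewer parasites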
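Assay system: NIH/3T3 host cells with β-galactosidase reporter T. cruzi; input: 5,000 host fibroblasts per well; compound: single 50 nL compound addition per well in DMSO; timing: ≥90 h infection period, 3 h prior cell attachment; measured by: GalScreen β-gal luminescence, detergent lysis, 60 min; evaluation: percent inhibition of parasite-derived β-gal signal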
Mdm2 MdmX conf – human Mdm2/MdmX binding inhibition, confirmed; shares compounds with Mdm2-MdmX inh; luminescent assay; inhibition, % at 8 µM; actives 55% (n = 10,000); AID 489028; in the data active = inhibition above about 40%
Full FLuc ctr – full-length luciferase inhibition in Mdm2/MdmX counter-screen; AID 504607; inhibition, % at 8 µM; shares compounds with Mdm2-MdmX inh; actives 77% (n = 6,200); SaOS-2 full-length luciferase counterscreen, luminescence;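 active = mean inhibition at 8 µM reaching about 37%, which flags the compound as non-specific, limit read from the data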;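 note: p53-null SaOS-2 cells with luciferase driven by a doxycycline-inducible promoter; compound on cells about two nights before reading with doxycycline added after day one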
* hit, by the source's call; ? = inconclusive; . = no result given.

SMILES	Beta cell apopt	CSC inhib	Mdm2-MdmX inh	UPR CHOP act	XBP1 UPR activ	T cruzi repl	Mdm2 MdmX conf	Full FLuc ctr
O=C(Nc1ccc(F)cc1F)c1cccc(C(=O)Nc2ccc(F)cc2F)n1	68.7	56.3	94.8*	17.2	15.8	-10.1	87.0*	50.1*
CCN1C(=O)c2cccc3c(S(=O)(=O)NCc4cccnc4)ccc1c23	-5.2	3.2	9.6	-3.1	-3.5	-7.8	.	.
CCN1C(=O)c2cccc3c(S(=O)(=O)Nc4ccccn4)ccc1c23	-12.8	8.3	74.7*	0.0	0.9	24.7	46.5*	67.8*
Cc1cc(NCCOCCO)n2ncc(-c3ccc(Cl)cc3)c2n1	-12.9	28.8	61.2*	15.1	10.9	-52.8	53.5*	58.7*
COc1ccc(C)cc1N(C(=O)c1snc(C(N)=O)c1N)C(C(=O)NC1CCCCC1)c1ccc(C)o1 (stereo not drawn)	.	.	2.0	-0.9	-0.3	31.7	.	.
Oc1ccccc1-c1nnc(SCCN2CCOCC2)n1Cc1ccccc1	60.4	19.8	69.3*	-0.1	-0.4	-3.7	18.7	.
CCOC(=O)N/N=C/c1ccccc1OCc1ccc(Cl)cc1	.	.	-20.2	6.3	4.2	11.8	.	.
O=C1c2ccccc2NC(c2ccc(-c3ccccc3F)o2)N1O (stereo not drawn)	-2.3	10.5	48.3	7.0	0.4	.	.	.
Cc1cccc(-n2ncc3c2CCCC3NC(=O)C2CCOCC2)c1C (stereo not drawn)	10.9	-0.3	37.7	0.6	-4.0	-7.0	.	.
C=C[C@@H]1c2ccccc2N(S(=O)(=O)c2ccc(C)cc2)[C@H](c2ccc(OC(C)=O)cc2)C1(C#N)C#N	2.0	?	45.8	-1.2	3.1	.	.	.
CC(=O)O[C@@]12CO[C@@H]1C[C@H](O)[C@@]1(C)C(=O)[C@H](O)C3=C(C)[C@@H](OC(=O)[C@H](O)[C@@H](NC(=O)OC(C)(C)C)c4ccccc4)C[C@](O)([C@@H](OC(=O)c4ccccc4)[C@H]21)C3(C)C	.	54.7	55.8*	2.7	0.1	56.0*	62.0*	52.6*
CCC(=O)Nc1cc(-c2nn(C)c(=O)c3ccccc23)ccc1N1CCOCC1	-10.9	-8.6	15.1	-1.9	5.0	-4.3	.	.
CCN(CC)CCNc1cc(C)nc2c1C(=O)C(=O)C=C2N1CCCCC1	-6.9	54.2	64.9*	-1.1	-1.1	60.4*	67.2*	28.9
CCCCc1nnc(NC(=O)CCS(=O)(=O)Cc2ccccc2)s1	-12.4	-10.8	-14.2	0.7	-0.8	-18.7	.	.
c1ccc(N2CCN(c3ncnc4sc5c(c34)CCC5)CC2)cc1	-0.2	13.5	66.9*	-2.7	6.9	2.0	56.2*	38.6*
COCCCN1CN=C(Nc2nc3ccccc3o2)NC1	-4.8	-0.8	6.7	2.2	-0.9	-7.8	.	.
CCOC(=O)/C=c1\s/c(=C\c2c(OC)ccc3ccccc23)c(=O)n1CC(=O)NCC1CCCO1 (stereo not drawn)	31.6	57.3	62.7*	-0.3	11.7	11.2	64.7*	77.1*
CCOc1ccc(-n2c(SCC(=O)Nc3ccc(Br)cc3)nc3n[nH]c(C)c3c2=N)cc1	17.4	.	52.8*	11.6	-0.9	27.0	41.4*	66.6*
CCN(CC(=O)Nc1c(F)cccc1F)C(=O)CCN1C(=O)C2CCCCC2C1=O (stereo not drawn)	-5.1	-12.1	11.8	0.5	1.3	-4.6	.	.
CC(=O)c1ccc(N2CCN(CC(=O)Nc3ccc4c(c3)OCCO4)CC2)cc1	5.2	13.5	-10.8	0.5	-3.1	15.7	.	.
CC1CCN(S(=O)(=O)c2ccc(NC(=O)CCNC(=O)c3ccc(Cl)cc3)cc2)CC1	.	.	32.9	0.6	3.2	.	.	.
CC(=O)OC[C@]12CC[C@H]3[C@@](C)(CC[C@H]4C(C)(C)CCC[C@]34C)[C@@H]1C[C@H](C1=CC(=O)O[C@H]1OC(C)=O)O2	9.5	106.7*	90.7*	0.8	-6.4	.	23.1	.
CCC(C)NC(=O)c1cn(CC)c2ccc(S(=O)(=O)N3CCCCCC3)cc2c1=O (stereo not drawn)	6.8	9.5	23.9	-0.2	-3.7	8.0	.	.
O=C(NC1CCCCC1)N1CCN(CCc2ccccc2)CC1	1.2	6.9	8.9	0.5	-4.0	-4.6	.	.
Oc1ccc(Br)cc1-c1ccnn1-c1ccccc1	5.3	68.8	64.0*	-0.3	-5.1	-5.5	57.2*	50.3*
SMILES	Beta cell apopt	CSC inhib	Mdm2-MdmX inh	UPR CHOP act	XBP1 UPR activ	T cruzi repl	Mdm2 MdmX conf	Full FLuc ctr
Cc1cc(N/N=C/c2ccccc2Cl)nc(NCc2ccccc2)n1	35.1	93.6*	71.7*	1.3	0.8	31.3	38.2	.
CSc1cccc(NC(=O)C2CCCN(c3ncnc4c3nc3n4CCCCC3)C2)c1 (stereo not drawn)	-12.0	41.9	57.4*	-0.8	-8.6	17.3	-22.7	.
O=C(COC(=O)c1nc(Cl)c(Cl)c(Cl)c1Cl)NCc1ccccc1	.	.	54.3*	4.3	-0.6	.	31.6	.
O=C(Nc1ccccc1)Nc1cccc(-c2cn3cccnc3n2)c1	9.9	-3.8	-27.8	2.1	-0.3	-12.5	.	.
CC(=O)c1ccc(-c2ccc(C(=O)Nc3nc(-c4ccccn4)cs3)o2)cc1	-10.1	26.5	91.4*	5.3	1.0	.	86.2*	40.4*
Cc1[nH]c2ccccc2c1/C=N/Nc1nc(Nc2ccccc2)nc(N2CCOCC2)n1	12.0	33.2	58.5*	15.1	9.6	51.5	29.7	.
CC(C)NC(=O)NC(=O)COC(=O)c1c2c(nc3ccccc13)CCC2	.	0.9	36.0	2.7	-5.5	3.1	.	.
O=C(Oc1cccc(/C=N/Nc2nc(N3CCOCC3)nc(N3CCOCC3)n2)c1)c1ccco1	1.5	5.0	19.8	-1.6	1.6	14.6	.	.
CCCCNC(=O)C(c1ccc(OCC(=O)OC)c(C(=O)OC)c1)N(CCOC)C(=O)CCCCCN1C(=O)NC(c2ccc(-c3ccccc3)cc2)C(C(=O)OCc2ccccc2)=C1C (stereo not drawn)	-2.3	124.8*	100.3*	1.3	-2.5	20.9	65.8*	10.9
Cc1ccc(CN=C(N)Nc2nc(C)cc(C)n2)cc1	8.7	55.9	68.4*	-0.4	0.6	19.0	59.4*	63.4*
CCCCNC(=O)[C@@H]1CC=C[C@@H]2CCN(C3CC3)C(=O)[C@@H]21	2.3	1.3	-7.3	0.6	-1.4	0.1	.	.
CCCc1nc(C)cc(N2CCN(c3ccccc3)CC2)n1	-4.4	24.0	-28.8	1.5	-1.2	9.9	.	.
